Laboratory results taken from ChEMBL document CHEMBL1122724, “Synthesis and kinetic studies of protease substrates containing the 1-methyl-6-aminoquinolinium ion as a fluorogenic leaving group” (J Med Chem, 1984).
Blank lines part the entries; values can stand above or below the compound they belong to.

Legend:
[1] = (§1) Ratio of Kcat to Km of the compound
[2] = molecular target: Pancreatic elastase (Sus scrofa) (UniProt P08419+P00772); assay: (§2) Kinetic constant was determined from the initial rates of enzymatic hydrolysis by the Lineweaver-Burke method against elastase at a concentration of 1.4 uM; format: protein assay
Outline: (§3)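 Porcine pancreatic elastase assayed in 67 mM Tris-HCl pH 8.8 at 37 °C in a thermostatted cuvette. Specific activity was checked with orcein-elastin before each experiment. Leaving-group fluorescence was read at 410/550 nm (MAQ+) or 355/550 nm (6-AQ). Kinetic constants came from initial rates by Lineweaver–Burk analysis.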

[3] = molecular target: Serine protease 1 (Homo sapiens) (UniProt P07477); assay: Kinetic constant was determined from the initial rates of enzymatic hydrolysis by the Lineweaver-Burke method against trypsin enzyme at a concentration of 1.0 uM; conditions: Sus scrofa
Sequence of Serine protease 1 (Homo sapiens) (P07477 whole entry): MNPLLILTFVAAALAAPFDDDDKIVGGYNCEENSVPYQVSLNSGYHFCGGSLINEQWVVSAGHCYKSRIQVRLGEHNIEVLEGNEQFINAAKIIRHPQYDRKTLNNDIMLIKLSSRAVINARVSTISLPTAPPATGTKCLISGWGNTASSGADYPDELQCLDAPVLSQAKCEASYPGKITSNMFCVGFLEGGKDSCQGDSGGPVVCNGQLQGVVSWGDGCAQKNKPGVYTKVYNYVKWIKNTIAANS
Outline: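 Trypsin, active-site titrated with p-nitrophenyl p-guanidinobenzoate, was used in 46 mM Tris-HCl pH 8.1 containing 11 mM CaCl2 at 25 °C. Hydrolysis was monitored by fluorescence, with excitation/emission 410/550 nm for MAQ+ and 355/550 nm for 6-AQ. Initial rates were fitted by the Lineweaver–Burk method.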

[4] = molecular target: Serine protease 1 (Homo sapiens) (UniProt P07477); assay: as §1; conditions: Sus scrofa
[5] = tested on: C[n+]1cccc2cc(NC(=O)[C@H](Cc3ccccc3)NC(=O)OCc3ccccc3)ccc21; assay: Kinetic constant was determined from the initial rates of enzymatic hydrolysis by the Lineweaver-Burke method against chymotrypsin enzyme at a concentration of 2.0 uM; conditions: Sus scrofa
Outline: (§4)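 Chymotrypsin assayed in 50 mM Tris-HCl pH 8.0 with 10 mM CaCl2 at 25 °C. Active enzyme was titrated with 2-nitro-4-carboxyphenyl diphenylcarbamate. Product release was followed fluorimetrically, with excitation 410 nm and emission 550 nm for MAQ+, and 355/550 nm for 6-AQ. Constants were taken from initial hydrolysis rates by Lineweaver–Burk plots.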

[6] = tested on: C[C@H](NC(=O)CCC(=O)O)C(=O)N[C@@H](C)C(=O)N[C@@H](C)C(=O)Nc1ccc2ncccc2c1; assay: as §2; format: protein assay; outline: as §3
[7] = tested on: C[C@H](NC(=O)OCc1ccccc1)C(=O)N[C@@H](C)C(=O)N[C@@H](C)C(=O)Nc1ccc2c(ccc[n+]2C)c1; assay: as §2; format: protein assay; outline: as §3
[8] = tested on: C[C@H](NC(=O)OCc1ccccc1)C(=O)N[C@@H](C)C(=O)Nc1ccc2c(ccc[n+]2C)c1; assay: as §2; format: protein assay; outline: as §3
[9] = molecular target: Chymotrypsinogen B (Homo sapiens) (UniProt P17538); assay: Kinetic constant was determined from the initial rates of enzymatic hydrolysis by the Lineweaver-Burke method against alpha-chymotrypsin enzyme at a concentration of 2.0 uM; conditions: Sus scrofa; outline: as §4
Sequence of Chymotrypsinogen B (Homo sapiens) (P17538 34-164 limits assumed, other chains not shown): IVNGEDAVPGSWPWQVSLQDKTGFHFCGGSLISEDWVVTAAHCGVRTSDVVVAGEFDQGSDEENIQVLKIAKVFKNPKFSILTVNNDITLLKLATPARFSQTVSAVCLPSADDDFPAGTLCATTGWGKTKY
Sequence of Chymotrypsinogen B (Homo sapiens) (P17538 167-263 limits assumed, other chains not shown): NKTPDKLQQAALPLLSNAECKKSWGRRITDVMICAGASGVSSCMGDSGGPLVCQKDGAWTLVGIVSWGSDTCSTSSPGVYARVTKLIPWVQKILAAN

[10] = molecular target: Chymotrypsinogen B (Homo sapiens) (UniProt P17538); assay: as §1; conditions: Sus scrofa

Sequence of Pancreatic elastase (Sus scrofa) (from UniProt P08419+P00772) (P00772 whole entry, looked up): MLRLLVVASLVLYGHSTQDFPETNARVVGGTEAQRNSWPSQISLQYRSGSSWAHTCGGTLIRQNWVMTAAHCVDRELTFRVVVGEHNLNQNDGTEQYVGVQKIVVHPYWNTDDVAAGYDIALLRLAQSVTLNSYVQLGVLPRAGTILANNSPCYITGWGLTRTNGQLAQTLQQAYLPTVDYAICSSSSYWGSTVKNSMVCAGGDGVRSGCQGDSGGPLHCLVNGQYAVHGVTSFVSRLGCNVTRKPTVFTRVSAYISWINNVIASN
Sequence of Pancreatic elastase (Sus scrofa) (from UniProt P08419+P00772) (P08419 whole entry, looked up): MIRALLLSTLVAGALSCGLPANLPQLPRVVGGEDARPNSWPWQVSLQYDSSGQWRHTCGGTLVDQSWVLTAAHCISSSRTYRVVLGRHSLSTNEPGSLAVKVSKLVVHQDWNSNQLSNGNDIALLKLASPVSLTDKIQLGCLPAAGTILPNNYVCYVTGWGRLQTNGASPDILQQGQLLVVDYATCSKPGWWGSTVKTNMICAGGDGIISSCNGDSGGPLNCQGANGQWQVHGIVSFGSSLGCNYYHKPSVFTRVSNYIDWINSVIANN

Ratio [1]: 4740 M⁻¹ s⁻¹
k cat [2]: 1.09 s⁻¹
Compound: C[C@H](NC(=O)OCc1ccccc1)C(=O)N[C@@H](C)C(=O)N[C@@H](C)C(=O)Nc1ccc2c(ccc[n+]2C)c1

Ratio [1]: 10 M⁻¹ s⁻¹
k cat [2]: 0.043 s⁻¹
Compound: C[C@H](NC(=O)OCc1ccccc1)C(=O)N[C@@H](C)C(=O)Nc1ccc2c(ccc[n+]2C)c1

k cat [3]: 0.14 s⁻¹
Ratio [4]: 636 M⁻¹ s⁻¹
Compound: C[n+]1cccc2cc(NC(=O)C(CCCN=C(N)N)NC(=O)c3ccccc3)ccc21 (stereo not drawn)

k cat [9]: 0.14 s⁻¹
Ratio [10]: 79 M⁻¹ s⁻¹
Compound: O=C(O)CCCC(=O)N[C@@H](Cc1ccccc1)C(=O)Nc1ccc2ncccc2c1

k cat [9]: 0.4 s⁻¹
Ratio [10]: 2220 M⁻¹ s⁻¹
Compound: C[n+]1cccc2cc(NC(=O)[C@H](Cc3ccccc3)NC(=O)OCc3ccccc3)ccc21

More lines, now with the values behind:

Compound: C[C@H](NC(=O)CCC(=O)O)C(=O)N[C@@H](C)C(=O)N[C@@H](C)C(=O)Nc1ccc2ncccc2c1
Ratio [1]: 3400 M⁻¹ s⁻¹
k cat [2]: 1.7 s⁻¹

Compound: N=C(N)NCCCC(NC(=O)c1ccccc1)C(=O)Nc1ccc2ncccc2c1 (stereo not drawn)
k cat [3]: 0.6 s⁻¹
Ratio [4]: 1500 M⁻¹ s⁻¹

Compound: Chymotrypsinogen A (Bos taurus) (from UniProt P00766)
Km [5]: 180 µM

Compound: Pancreatic elastase (Sus scrofa) (from UniProt P08419+P00772)
Km [6]: 500 µM
Km [7]: 230 µM
Km [8]: 4170 µM
